The source of these data is ChEMBL document CHEMBL4513216, “Probing the Open Global Health Chemical Diversity Library for Multistage-Active Starting Points for Next-Generation Antimalarials” (ACS Infect Dis, 2020).

The nature of this series: Toxicity liver stage against HepG2, at 10uM. Format: cell-based. Also noted: test concentration 10 uM, cell line HepG2-A16-CD81EGFP. As to conditions: human, HepG2-A16-CD81EGFP cells; read-out: INHIBITION
In short, it runs like this:
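Uninfected HepG2-A16-CD81EGFP cells, 3 × 10^3 per well, 1536-well, plated on prespotted compound at 10 μM final, parasite-free screening media added to match infected plates; puromycin 10 μM positive, DMSO 0.5% negative; run in parallel with 48 h PbLuc assay at 37 °C, 5% CO2; viability by CellTiter-Glo luminescence, normalized to controls.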
In the case of `Cc1cnn(CCNCC(=O)Nc2ccc(Br)cn2)c1`, the cytotoxicity at 10 µM was found to be 1.9%.

Turning to `Cc1nnc([C@H]2CC[C@@H]3[C@@H](CCN3Cc3c(C)noc3C)O2)o1`, the cytotoxicity at 10 µM is -2.26%. For `NC(=O)C1(CNC(=O)CCc2ccc(Cl)s2)CCOCC1`, the cytotoxicity at 10 µM was determined as 9.09%.

Take `Cc1nc2cc(O)nn2c(C)c1CCC(=O)NCCc1nccn1C`: the cytotoxicity at 10 µM is -0.84%. The figure for `CCc1ccc(C2COCCN2C(=O)Nc2cccc(C(C)=O)c2)o1` (configuration not stated) is -7.13%. The figure for `CN(C)CC1COCCN1C(=O)c1ccccc1C(=O)c1ccccc1` (configuration not stated) is 1.12%; for `CC(C)c1cc(C(=O)N2CCN(c3ccc(F)c(Cl)c3)CC2)n(C)n1` it is 19.7%; for `COc1cccc(NC(=O)Nc2ccc3c(c2)CC(=O)N3)c1` it is -2.35%. The figure for `CN1C(=O)CN(C(=O)c2ccc(=O)n(C)c2)c2ccccc21` is -6.67%. `Cc1n[nH]c(C)c1NC(=O)NCc1cc[nH]n1`: the cytotoxicity at 10 µM was -5.18%. The figure for `Cc1nc(-c2ccccc2)cc(C2CCNCC2)n1` is 3.78%; for `O=C(C1CC=CC1)N1CC[C@@H](O)[C@H]1Cc1cccnc1` it is -99.4%; for `CCC(=O)N1CCOC(c2cc(Nc3nncs3)cc(C)n2)C1` (configuration not stated) it is 5.67%. The figure for `Nc1nnc(SCC(=O)c2cc3c(cc2Cl)NC(=O)C3)s1` is -0.139%; for `COCCn1nc(C(=O)N2CCCC2c2cccc(F)c2)ccc1=O` (configuration not stated) it is -5.5%; for `Cc1cnn(CC2CCCN2C(=O)c2sccc2C#N)c1` (configuration not stated) it is 12.3%.

For `Cc1cc(S(=O)(=O)N2CCCc3cc(F)cc(F)c32)sc1C(=O)O`, the cytotoxicity at 10 µM was 21.8%. For the compound `COc1cc(OC)c(C2CC(=O)Oc3cc(C)[nH]c(=O)c32)cc1OC` (configuration not stated), the cytotoxicity at 10 µM was -4.81%. Consider `Cc1nn(C)c2cnn(CC(=O)NCc3ccc(F)cc3)c12`, for which the cytotoxicity at 10 µM came out at 8.27%. The figure for `Fc1cccc(-c2nnn3c2COC(CNCc2nccs2)C3)c1` (configuration not stated) is -102%; for `CN(C)Cc1cn2c(n1)CN(C(=O)Cc1ccsc1)CC2` it is -136%. The figure for `O=C1CC2(CCN(C(=O)C3CCCCC3)C2)Nc2ccccc2N1` (configuration not stated) is 9.13%; for `CC(C)N1CCc2c(CN(C)Cc3ccco3)cncc2C1` it is -2.39%; for `CCn1cnnc1CNC(=O)NC(C)c1cccs1` (configuration not stated) it is -4.92%. The figure for `CCc1ncc2c(n1)CN(Cc1cc(C)on1)CC2` is -16.7%; for `Cn1ccnc1CN1CCCN(C(=O)COCC2CC2)CC1` it is -11.8%; for `Cc1nc(CN2C(=O)CCC23CCN(c2ncccn2)CC3)cs1` it is -7.71%. As to `CNC(=O)C1CCN(C(=O)NCc2ccc(C)n2C)CC1`, the cytotoxicity at 10 µM is -1.81%. In the case of `O=C1[C@H]2CN(S(=O)(=O)c3ccccc3)C[C@H]2CN1Cc1cccnc1`, the cytotoxicity at 10 µM is -0.0837%. The figure for `CC(C)CCOCCNC(=O)Nc1cc(C(F)(F)F)c[nH]c1=O` is -1.72%; for `COCC(=O)N1CCC2(C1)c1ccccc1S(=O)(=O)N2CC1CC1` (configuration not stated) it is 4.39%. The figure for `COc1ccc(CN(C)C(=O)CCc2c(C)nc(C)[nH]c2=O)cc1OC` is -11.2%. For `COc1ccc(O[C@H]2COCCN(Cc3cccc4c3OCO4)C2)cc1`, the cytotoxicity at 10 µM is 0.375%. The figure for `COc1cc2c(cc1OC)CN(C(=O)NCC1CCCO1)CC2` (configuration not stated) is -16%; for `CC(C)OCc1noc(C2CCOC2)n1` (configuration not stated) it is 1.19%; for `CCN(CC)CCNC(=O)c1cc(C(C)C)nc(N2CCCC2)n1` it is -2.44%. The figure for `COc1ccccc1CC(C)CC(=O)O` (configuration not stated) is 12.9%; for `CN1CCN(S(C)(=O)=O)Cc2cccnc21` it is -112%.

Take `Cn1nnc2c1C(COCC1CC1)CN(C(=O)[C@H]1CCCO1)C2` (some centres not stated): the cytotoxicity at 10 µM was -8.01%. The figure for `NC(=O)c1ccc(-n2ccnc2C2CC2)cc1N1CCCC1` is -3.82%; for `CCCNC(=O)Cn1cc(OC)c(=O)cc1CSc1nc(C)cc(C)n1` it is 4.46%.

On to `O=S1(=O)COCCN1CCOc1ccccc1`, for which the cytotoxicity at 10 µM is 5.1%. The figure for `Cn1cnc2c1CCN(Cc1csc(-c3ccccc3F)n1)C2` is -4.25%; for `O=C(c1ccnnc1)N1CCN2C[C@H](OCc3ccccn3)C[C@H]2C1` it is -77.2%; for `CCc1noc(CNc2c(F)cccc2-n2cccn2)n1` it is -5.14%. The figure for `O=C1[C@H]2CN(CC3CCOCC3)C[C@H]2CN1Cc1cccc(F)c1` is -118%. Turning to `Cc1c(C)n(Cc2ccccn2)c2nc3c(c(N)c12)CCCC3`, the cytotoxicity at 10 µM stood at 8.37%. The figure for `COc1ccc(C(=O)N2C[C@@H](C(=O)O)[C@H](c3cccc(F)c3)C2)c(O)c1` is 6.03%; for `CCn1cc(CNCc2ccc(C(=O)OC)cc2)c(C)n1` it is -3.78%. The figure for `CCOc1ccc(NC(C)=O)cc1S(=O)(=O)Nc1cc(C)on1` is -4.13%; for `O=C(c1ccc(-c2ccc(O)nc2)s1)N1CCCCCC1` it is 4.51%.

With `CC(C)c1nnc2n1CC(CNCc1nc3ccccc3s1)CC2` (configuration not stated), the cytotoxicity at 10 µM came out at 13%. On to `CCN(CC)S(=O)(=O)CCNC(=O)c1cc2cccc(F)c2o1`, for which the cytotoxicity at 10 µM was -3.12%. In the case of `CCOC1CCN(C(=O)NCCN(C)C(=O)OC(C)(C)C)CC1`, the cytotoxicity at 10 µM is 15.8%. As to `CCN(Cc1ccc2c(c1)OCCO2)C(=O)NCc1csc(C)n1`, the cytotoxicity at 10 µM is -5.16%. The figure for `CN(C(=O)C1CSCN1S(=O)(=O)c1ccc(F)cc1)C1CC1` (configuration not stated) is 1.18%.

In the case of `CCS(=O)(=O)N1CCC2(CC1)CN(Cc1ccccn1)C(=O)CO2`, the cytotoxicity at 10 µM came out at 3.01%. The figure for `c1cc(CO[C@H]2CC[C@H]3[C@H]2OCCN3Cc2nccs2)ccn1` is -109%; for `Cc1ccc(SC2CCCC2)c(C(=O)NCCO)c1` it is -45.3%. The figure for `O=C(NCCNc1cnccn1)N1CC=C(c2ccc(O)cc2)CC1` is 18.6%; for `c1cnc(N2CCC3(COCCN(CC4CCOCC4)C3)C2)nc1` (configuration not stated) it is -1.56%; for `CC(C)C(NC(=O)NCC1CC1)c1nnc2n1CCC2` (configuration not stated) it is -7.44%. The figure for `COc1ccc(-c2nnc(SC(C)C(=O)NC3CCCC3)[nH]2)c(OC)c1` (configuration not stated) is 36.4%; for `CC(=O)NCC(=O)N1CCc2c(CN(C)C)nn(C(C)C)c2C1` it is -4.94%. As for `COc1nc2c(cc1C(=O)N(C)Cc1[nH]nc3c1CCC3)CCC2`, the cytotoxicity at 10 µM is -1.77%. The figure for `CC(=O)NCC1CCN(C(=O)NCCOc2ccc3c(c2)CCC3)CC1` is -5.31%; for `CC(C)c1nc(O)c2nnn(C[C@H]3CCCN(Cc4ccsc4)C3)c2n1` it is 1.8%; for `O=C(c1c(F)cccc1F)N1CCOCC1` it is 5.33%. The figure for `CN(C)S(=O)(=O)c1ccc2c(c1)N(Cc1ccccn1)CCC2` is 0.645%; for `Cc1ccccc1CN1CC[C@H](c2nnc(-c3cncn3C)o2)C1` it is 5.08%. The figure for `Cn1nccc1CCC(=O)N1CCOC(c2cnccn2)C1` (configuration not stated) is -25.9%; for `O[C@@H]1CCN(CC2CCOC2)[C@H]1Cc1ccccc1` (some centres not stated) it is -7.98%; for `COCc1ncn2c1CN(S(=O)(=O)c1cccs1)CCC2` it is 6.82%. With `NC(=O)CCC1CCCN(c2ccc3ccc(F)cc3n2)C1` (configuration not stated), the cytotoxicity at 10 µM was -0.386%. The figure for `O=C1Nc2ccccc2/C1=C1\CCCN1` is 5.02%; for `Cc1nn(C)c2c(N3CCN(C(=O)NC4CCCCC4)CC3)ncnc12` it is 9.09%; for `COc1ccc(CCN(C)C(=O)c2cc(C(C)=O)c[nH]2)cc1OC` it is 5.38%. The figure for `Cc1nc(-c2ccc(S(=O)(=O)N3CCSC3)cc2)co1` is 17.2%; for `O=C(Cn1nc2c(cc1=O)CSCC2)N[C@@H](Cc1ccccc1)C(=O)O` it is -3.14%; for `O=C(NCCCF)N1CCC(n2ccc(C(F)(F)F)n2)CC1` it is -5.29%.

Regarding `c1ccc2c(Cc3nnc([C@H]4CCN(C5CCOCC5)C4)o3)c[nH]c2c1`, the cytotoxicity at 10 µM worked out at 2.9%. The figure for `Cc1nsc(NC(=O)NC2CCN(C)CC2)n1` is -10.7%; for `O=C(Cc1ccccn1)N1CCc2ncnc(NC3CCC3)c2CC1` it is 3.25%; for `Cc1ccc2cc(CNCCCO)c(=O)[nH]c2c1` it is 0.127%. The figure for `CC(=O)Nc1ccc(-c2ccccc2NC(=O)CN)cc1` is 2.83%; for `CN1CCC(NC(=O)CCCc2cc(Cl)sc2Cl)C1=O` (configuration not stated) it is -2.46%; for `c1ccc(-c2nccc(CNC3CCc4ncnn4C3)n2)cc1` (configuration not stated) it is 0.787%.

For the compound `Fc1cccnc1N1CCOCC2(CCCN(c3nncs3)C2)C1` (configuration not stated), the cytotoxicity at 10 µM came to 3.44%. The figure for `CCCC(=O)Nc1cnn(CC(=O)Nc2ccc(SC)cc2)c1` is -8.81%. The figure for `CN(C)C(=O)CN1CCCC1c1nccnc1Nc1ccccn1` (configuration not stated) is -15%. The figure for `CN(C)c1ncc2c(O)nc(C3CCNCC3)cc2n1` is 13.3%; for `Cc1ccc(-c2cc(C(=O)NCCCc3csc(N)n3)[nH]n2)o1` it is 79.5%. With `CC(=O)c1ccc(NC(=O)C(NC(=O)Nc2ccccc2)C(C)C)cc1` (configuration not stated), the cytotoxicity at 10 µM is -0.719%. The figure for `c1cnc(N2CC[C@@H]3O[C@@H](COCc4cccnc4)CC[C@@H]32)nc1` is 11.2%; for `Cc1cc(NC(=O)C2CN(Cc3ccccc3)CCO2)ccn1` (configuration not stated) it is 54.9%; for `COc1cc(CNc2cnn(CC(F)F)c2)ccc1O` it is 0.553%. In the case of `CN1CCOC(CN(C(=O)CCc2ccco2)c2nccs2)C1` (configuration not stated), the cytotoxicity at 10 µM was -16.1%.
